# Assay outcomes deposited in PubChem BioAssay by Broad Institute.
# Only some compounds are listed: those with a hit (about 1.4% of all), similar ones and a draw of the others.
# CAL PDZ FP-1: CAL PDZ peptide-binding inhibitors, primary screen, biochemical, fluorescence polarization, Cer-tagged CAL PDZ, HTS | purified CAL PDZ, TMR-peptide fluorescence polarization, 1 h | Golgi-associated PDZ and coiled-coil motif-containing protein (Homo sapiens), Q9HD26 | 0.02% of 330,000 active | inhibition, % at 20 µM;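 active means highest replicate inhibition of at least 40%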;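 further: plate controls were DMSO neutral control wells for no effect and unlabeled competitor peptide control wells for full effect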
#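 material = purified tagged CAL PDZ domain construct (CerCALP) | compound dosing = 20 µM, one dose | times = 1 h at RT | measured by = fluorescence polarization from S- and P-plane intensities, G-factor corrected | read-out = inhibition from polarization loss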
# Dyrk1A ADPGlo: rat Dyrk1A kinase inhibitors, primary screen, biochemical, single point, plate reader | ADP-Glo luminescence, NFATc1 peptide | Dual specificity tyrosine-phosphorylation-regulated kinase 1A (Rattus norvegicus), Q63470 | inhibition, % at 12.5 µM | AID 504441, 2011 | 0.43% of 310,000 active; in the data active means inhibition above about 50%;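 further: plate controls were vehicle with enzyme for no effect and no enzyme for full effect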
# CAL PDZ FP-2: untagged CAL PDZ binding inhibitors, primary screen, biochemical, fluorescence polarization, HTS | 0.92% of 300,000 active | Golgi-associated PDZ and coiled-coil motif-containing protein (Homo sapiens), Q9HD26 | purified CAL PDZ, TMR-peptide fluorescence polarization, 1 h | inhibition, % at 24.9 µM;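 active means mean inhibition of at least 30% with at least half of replicates also reaching 30%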;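 further: 0% = DMSO neutral control and 100% = excess unlabeled competitor peptide PRC23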
# ARNT-TACC3 inh: disruptors of ARNT/TACC3 protein interaction, primary screen, biochemical, AlphaScreen, single concentration; Transforming acidic coiled-coil-containing protein 3 (Homo sapiens), Q9Y6A5; AlphaScreen His-ARNT PAS-B/GST-TACC3 binding, luminescence; TACC3 fragment carries E629A point mutation; inhibition, % at 9.99 µM; 0.66% of 390,000 active; AID 623870, 2012;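 active means mean inhibition of replicates at least 50% and at least half of replicates each reaching 50%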;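 further: 0% = complete ARNT plus TACC3 wells and 100% = ARNT alone without TACC3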
# * hit, by the source's call; · = no result shown; + = active, no number.
SMILES,CAL PDZ FP-1,Dyrk1A ADPGlo,CAL PDZ FP-2,ARNT-TACC3 inh
COc1ccc(OC)c(-n2c(-c3cccc(C)c3)n[nH]c2=S)c1,-2,-26,1,4
C[C@@H]1O[C@@H](O[C@H]2[C@H](O)[C@@H](O)[C@H](Oc3c(-c4ccc(O)cc4)oc4cc(O)cc(O)c4c3=O)O[C@@H]2CO)[C@H](O)[C@H](O)[C@H]1O,-2,6,5,-10
COc1cccc(-c2cccc(-c3nc(C(=O)O)cc4c3[C@H](CCO)N(S(=O)C(C)(C)C)C4)c2)c1 (some centres not stated),·,·,·,-4
O=C(Cc1ccccc1)N1C[C@@H]2[C@H](c3ccccc31)[C@@H](CO)N2C(=O)C1CCCC1,·,·,·,4
COc1ccc(NC(=O)CSc2nnc(N)n2CC(=O)Nc2ccc(OC)cc2)cc1,0,-6,52*,-4
O=c1ccc(-c2nc3ccccc3n2Cc2ccc(Cl)cc2)c[nH]1,·,3,41*,2
Cc1ccc(C)c(-c2cc(C(=O)Nc3cccnc3)c3ccccc3n2)c1,-3,2,-4,12
CCOC(=O)C1CCN(Cc2ccccc2C(F)(F)F)CC1,-1,-7,·,-31
O=C(Nc1ccc(N2CCOCC2)c(Cl)c1)c1ccc(Cl)cc1,-1,6,-4,-2
O=C(NC1CCCCC1)C1CCN(c2nccs2)CC1,-2,-1,33*,·
COc1ccc2c(C)cc3nncn3c2c1,-3,50,4,17
O=C(NN=Cc1ccccc1O)C(O)c1ccccc1 (configuration not stated),-2,1,-2,43*
Cc1nnc2sc(SCC(=O)Nc3ccc(Cl)cc3)nn2c1=O,15,-4,37*,43*
O=[N+]([O-])c1ccc(O)c(/C=N/NC2=NS(=O)(=O)c3ccccc32)c1,-2,4,-2,71*
O=C(N=Nc1c(O)[nH]c2ccc([N+](=O)[O-])cc12)c1ccccc1Cl,1,6,10,-5
OC1(CC#CCN2CCCCC2)c2ccccc2-c2ccccc21,-2,10,-6,-4
COc1ccc(NC(=O)Nc2ccc3c(c2)C(=O)N([C@@H](C)CO)C[C@@H](C)[C@@H](CN(C)S(=O)(=O)c2ccc(C)cc2)OCCCC[C@@H](C)O3)cc1,·,·,·,-101
CO[C@H](CN(C)C(=O)C1CC1)[C@H](C)CN(C(=O)Nc1ccc(C(F)(F)F)cc1)[C@H](C)CO,·,·,·,10
CN1C(=O)c2ccccc2C(C(=O)O)C1c1cn(C)c2ccccc12 (configuration not stated),·,6,41*,-5
CCn1cc(S(=O)(=O)CC(=O)Nc2ccc(C)cc2)c2ccccc21,0,-7,53*,5
CC(C)NC(=O)N(C)C[C@H]1Oc2cc(-c3ccncc3)ccc2S(=O)(=O)N([C@@H](C)CO)C[C@@H]1C,·,·,·,-5
Cn1ncc(Cl)c1C(=O)N/N=C/c1ccccn1,-2,1,-4,66*
CCC(=O)Nc1ccc2c(c1)C(=O)N(C)C[C@H](OC)[C@H](C)CN(C(=O)CC1CC1)[C@@H](C)CO2,·,·,·,-5
CN(C)c1ccc(NC(=O)Nc2ccc3c(c2)nnn3C)cc1,-1,3,43*,-4
CCC(C)Nc1nc(-c2ccccn2)nc2ccccc12 (configuration not stated),-1,3,-2,62*
SMILES,CAL PDZ FP-1,Dyrk1A ADPGlo,CAL PDZ FP-2,ARNT-TACC3 inh
CCC(c1nnc(SC(C)C(=O)NC2CC2)n1-c1ccc(OC)cc1)N(C)C (configuration not stated),1,·,68*,-3
C[C@H]1CN([C@@H](C)CO)C(=O)c2cc(NC(=O)Cc3cn(C)c4ccccc34)ccc2O[C@H]1CN(C)Cc1ccc(C(=O)Nc2ccccc2N)cc1,·,·,·,-1
O=C(COC(=O)c1cccc(O)c1)Nc1nnc(-c2ccccc2)o1,-1,-2,-3,60*
O=c1cnnc(N/N=C/c2ccc3c(c2)OCO3)[nH]1,0,7,-5,15
CO[C@@H]1CN(C)C(=O)c2ccc(NC(C)=O)cc2OC[C@H](C)N(C(=O)CC2CC2)C[C@H]1C,·,·,·,-3
C[C@H](NC(=O)C[C@H]1C[C@H]2c3cc(NC(=O)NC4CCCCC4)ccc3O[C@H]2[C@H](CO)O1)c1ccccc1,·,·,·,1
Cc1ccc(S(=O)(=O)N2CCOCC2)cc1NC(=O)COC(=O)C1(C)CC1(Cl)Cl (configuration not stated),0,-6,-1,0
COc1cc(N(C)C)ccc1C=c1c2ccccc2n2c1cc(-c1ccccc1)[n+]2C,38,10,-15,41*
CCCCCCC(=O)Nc1ccc(Br)cn1,-2,5,63*,-11
COC1=C(Br)C(=O)c2ncccc2C1=O,0,·,-4,47*
O=C1NCC2=C1C(c1ccccc1)Nc1ccccc1N2 (configuration not stated),-6,27,-7,+
Cc1ccc(NC(=O)C2CC(=O)N(CCc3ccccc3)C2)cc1Cl (configuration not stated),-3,·,80*,-3
CC(C)(C)Nc1nc(C(N)=O)nc(N2CCOCC2)n1,0,10,·,22
COc1cc(C(=O)N/N=C/c2ccccn2)cc(OC)c1OC,-1,-2,-1,48*
O=C(CCl)Nc1cccc(S(=O)(=O)NC2=NCCCCC2)c1,0,-3,·,9
C[C@@H]1CN([C@H](C)CO)C(=O)Cc2cc(NC(=O)NC3CCCCC3)ccc2O[C@@H]1CN(C)Cc1ccc(C(F)(F)F)cc1,·,·,·,0
COC(=O)C1=C(C(=O)OC)C(c2cc(Cl)ccc2O)c2sc(=O)[nH]c2S1 (configuration not stated),0,46,·,4
CCS(=O)(=O)Nc1ccc2c(c1)C(=O)N(C)[C@H]1CC[C@H](CC(=O)NC)O[C@H]1CO2,·,·,·,-1
N=C1SCC(=O)N1c1ncc(Cc2ccccc2Cl)s1,0,4,30*,26
O=C(N/N=C/c1ccc2c(c1)OCO2)c1cc(-c2ccccc2)nc2ccccc12,0,-4,4,12
CCOc1cccc(N2CCN(CCNC(=O)Nc3ccc(C)cc3)CC2)c1C,0,·,37*,-4
CC(=O)Nc1cccc(NC(=O)CSc2nn3c(=O)c(C)nnc3s2)c1,-1,5,·,67*
CCOC(=O)CSc1nc(Nc2ccc3c(c2)OCO3)c2ccccc2n1,-1,15,-2,7
